The subject of one experiment is NCI-H1975. Nature of the experiment: Antiproliferative activity against human NCI-H1975 cells assessed as inhibition of cell growth measured after 72 hrs by CCK-8 assay. The following applies: NCI-H1975, 72 h. The experiment is classed as functional, cell-based. In outline: (§1)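 Cells seeded at 3000 cells/well in 96-well plates and treated with graded compound concentrations one day later for 72 h. CCK-8 was added for 1–4 h and absorbance read at 450 nm. Lung cancer lines were kept in RPMI 1640 with 10% fetal calf serum at 37 °C and 5% CO₂.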
In general terms: Tetrazolium dyes change colour on reduction, which living cells bring about.

In a further experiment the test system is BJ. Nature of the experiment: Cytotoxicity against human BJ cells assessed as inhibition of cell growth measured after 72 hrs by CCK-8 assay. It is filed as cell-based. In outline:
as §1

The nature of experiment [1]: Antiproliferative activity against human PB1 cells assessed as inhibition of cell growth measured after 72 hrs by CCK-8 assay. It is filed as functional, cell-based. The following applies: PB1, 72 h. Put shortly: as §1
The test system of the next experiment is HEK-293T. Description: Cytotoxicity against human HEK293T cells assessed as inhibition of cell growth measured after 72 hrs by CCK-8 assay. It is filed as cell-based. In outline: as §1
The test system of a further experiment is PC-9. Nature of the experiment: Antiproliferative activity against human PC-9 cells assessed as inhibition of cell growth measured after 72 hrs by CCK-8 assay. It is filed as functional, cell-based. The following applies: PC-9, 72 h. In outline: as §1
The subject of a further experiment is HCC827. Description: Antiproliferative activity against human HCC827 cells assessed as inhibition of cell growth measured after 72 hrs by CCK-8 assay. The following applies: HCC827, 72 h. It is filed as functional, cell-based. Put shortly: as §1
The subject of the next experiment is BaF3. Description: Antiproliferative activity against mouse BaF3 cells assessed as inhibition of cell growth measured after 72 hrs by CCK-8 assay. The experiment is classed as functional, cell-based. The following applies: BaF3, 72 h. Put shortly:
as §1

The test system of another experiment is A549. Description: Antiproliferative activity against human A549 cells assessed as inhibition of cell growth measured after 72 hrs by CCK-8 assay. It is filed as functional, cell-based. To be noted: A549, 72 h. Put shortly:
as §1

The term IC50 denotes the midpoint of a concentration-inhibition curve. In the case of `C=CC(=O)Nc1cc2c(Nc3ccc(F)c(Cl)c3)ncnc2cc1OCCCN1CCN(C(=O)CCCNc2cccc3c2C(=O)N(C2CCC(=O)NC2=O)C3=O)CC1` (stereo not drawn), the IC50 in the experiment with NCI-H1975 was 209 nM; in the experiment with BJ, greater than 10000 nM; in experiment [1], 146 nM; with HEK-293T it was 14700 nM; in the experiment with PC-9, 1.38 nM.
For `C=CC(=O)Nc1cc2c(Nc3ccc(F)c(Cl)c3)ncnc2cc1OCCCN1CCN(C(=O)CCNc2cccc3c2C(=O)N(C2CCC(=O)NC2=O)C3=O)CC1` (stereo not drawn) the same measures were 110 nM, greater than 10000 nM, 163 nM, greater than 10000 nM and 0.977 nM.
In the case of `C=CC(=O)Nc1cc2c(Nc3ccc(F)c(Cl)c3)ncnc2cc1OCCCN1CCN(C(=O)CNc2cccc3c2C(=O)N(C2CCC(=O)NC2=O)C3=O)CC1` (stereo not drawn), the IC50 is 234 nM in the experiment on NCI-H1975; greater than 10000 nM in the experiment with BJ; 190 nM in experiment [1]; greater than 10000 nM with HEK-293T; 5 nM in the experiment with PC-9.
As to `C=CC(=O)Nc1cc2c(Nc3ccc(F)c(Cl)c3)ncnc2cc1OCCCN1CCN(C(=O)CCCCNc2cccc3c2C(=O)N(C2CCC(=O)NC2=O)C3=O)CC1` (stereo not drawn), the IC50 in the experiment with NCI-H1975 was 35.4 nM; in the experiment with BJ it was greater than 10000 nM; in experiment [1] it was 122 nM; in the experiment on HEK-293T, greater than 10000 nM; in the experiment with PC-9, 0.452 nM.
Consider `C=CC(=O)Nc1cc2c(Nc3ccc(F)c(Cl)c3)ncnc2cc1OCCCN1CCNCC1`, for which the IC50 was determined as 162 nM in the experiment with NCI-H1975; 2740 nM with BJ; 33.4 nM in experiment [1]; 21800 nM in the experiment with HEK-293T; 1.11 nM in the experiment on PC-9.
Take `C=CC(=O)Nc1cc2c(Nc3ccc(F)c(Cl)c3)ncnc2cc1OCCCN1CCOCC1` [CANERTINIB]: the IC50 was determined as 0.378 nM with HCC827; 11.3 nM in the experiment with NCI-H1975; 5610 nM with BJ; 70.2 nM in experiment [1]; 9.2 nM in the experiment on BaF3; 6000 nM with HEK-293T. Moreover, the IC50 in the experiment on A549 is 7160 nM; in the experiment with PC-9, 0.859 nM.

These data come from ChEMBL document CHEMBL4825665, “Effective degradation of EGFRL858R+T790M mutant proteins by CRBN-based PROTACs through both proteosome and autophagy/lysosome degradation systems” (Eur J Med Chem, 2021).
